ChEMBL document CHEMBL4130442, “Design, synthesis and structure-activity relationship studies of a focused library of pyrimidine moiety with anti-proliferative and anti-metastasis activities in triple negative breast cancer” (Eur J Med Chem, 2017)
Active and inactive are the calls of the source. The rule behind the calls is not given here.

How the values were obtained:
MCF7 = assay: Antiproliferative activity against human MCF7 cells incubated for 24 hrs by MTT assay; assay type: functional, cell-based; conditions: MCF7, 24 h
MDA-MB-231 [1] = assay: Induction of apoptosis in human MDA-MB-231 cells assessed as change in cleaved caspase-3 protein level at 2.5 uM incubated for 24 hrs by Western blot method relative to untreated control; assay type: functional
Outline: (§1)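 MDA-MB-231 cells were exposed for 24 h. Adherent and floating cells were pooled and lysed for 1 h at 4 °C in 50 mM Hepes pH 7.4 with 1% Triton X-100, orthovanadate, NaF, EDTA, PMSF, aprotinin and leupeptin. After 12,000 rpm clearing, equal protein was run on 10-15% SDS-PAGE and blotted to PVDF. Detection used HRP-ECL, with β-actin as loading control and densitometric quantification.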

MDA-MB-231 [2] = assay: Induction of apoptosis in human MDA-MB-231 cells assessed as change in cleaved caspase-3 protein level at 10 uM incubated for 24 hrs by Western blot method relative to untreated control; assay type: functional; outline: as §1
[3] = target: T1, Platelet-derived growth factor receptor beta (Homo sapiens, UniProt P09619); assay: Inhibition of PDGFRbeta in human MDA-MB-231 cells assessed as PDGFRbeta Tyr740 phosphorylation level at 5 uM incubated for 24 hrs by Western blot relative to untreated control; assay type: cell-based
T1 sequence (P09619 whole entry): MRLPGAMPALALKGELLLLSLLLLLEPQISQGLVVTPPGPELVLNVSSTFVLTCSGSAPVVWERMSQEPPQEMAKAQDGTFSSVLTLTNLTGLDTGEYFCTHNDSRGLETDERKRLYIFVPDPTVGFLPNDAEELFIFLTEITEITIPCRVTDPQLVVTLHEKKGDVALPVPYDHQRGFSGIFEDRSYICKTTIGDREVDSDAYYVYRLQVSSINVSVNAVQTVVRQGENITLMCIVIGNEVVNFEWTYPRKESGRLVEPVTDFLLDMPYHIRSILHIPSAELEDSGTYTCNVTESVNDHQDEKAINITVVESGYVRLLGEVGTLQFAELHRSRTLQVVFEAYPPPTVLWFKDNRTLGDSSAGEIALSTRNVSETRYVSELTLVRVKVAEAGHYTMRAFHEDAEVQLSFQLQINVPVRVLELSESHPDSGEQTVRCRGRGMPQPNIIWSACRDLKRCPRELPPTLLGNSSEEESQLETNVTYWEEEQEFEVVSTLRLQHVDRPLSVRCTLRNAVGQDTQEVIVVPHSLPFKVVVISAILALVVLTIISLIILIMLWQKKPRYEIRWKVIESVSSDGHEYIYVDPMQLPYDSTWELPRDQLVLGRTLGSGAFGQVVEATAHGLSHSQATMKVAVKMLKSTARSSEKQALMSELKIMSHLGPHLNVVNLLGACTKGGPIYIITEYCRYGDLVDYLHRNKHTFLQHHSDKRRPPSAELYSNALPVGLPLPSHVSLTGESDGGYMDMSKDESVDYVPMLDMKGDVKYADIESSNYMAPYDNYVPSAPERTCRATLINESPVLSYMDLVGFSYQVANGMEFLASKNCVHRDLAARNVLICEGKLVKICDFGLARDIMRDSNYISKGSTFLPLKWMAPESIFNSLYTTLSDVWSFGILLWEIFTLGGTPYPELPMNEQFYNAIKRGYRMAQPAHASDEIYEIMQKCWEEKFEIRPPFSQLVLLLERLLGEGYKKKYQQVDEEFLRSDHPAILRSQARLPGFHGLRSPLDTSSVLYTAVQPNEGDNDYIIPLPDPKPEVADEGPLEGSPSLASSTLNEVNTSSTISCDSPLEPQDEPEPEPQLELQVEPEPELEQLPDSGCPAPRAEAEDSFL
Outline: (§2)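 Cells were treated 24 h at several concentrations. Pooled adherent and floating cells were lysed in Hepes 50 mM pH 7.4 / 1% Triton X-100 buffer with vanadate, NaF, EDTA, PMSF, aprotinin and leupeptin. Equal protein was run on 10-15% SDS-PAGE and blotted to PVDF. PDGFR-β-AKT-ULK1 pathway phospho-proteins were probed and detected by ECL, with β-actin as loading control.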

[4] = target: T1, Platelet-derived growth factor receptor beta; assay: Inhibition of PDGFRbeta in human MDA-MB-231 cells assessed as Akt Thr305 phosphorylation level at 2.5 uM incubated for 24 hrs by Western blot relative to untreated control; assay type: cell-based; outline: as §2
[5] = target: T1, Platelet-derived growth factor receptor beta; assay: Inhibition of PDGFRbeta in human MDA-MB-231 cells assessed as Akt Thr305 phosphorylation level at 5 uM incubated for 24 hrs by Western blot relative to untreated control; assay type: cell-based; outline: as §2
[6] = target: T1, Platelet-derived growth factor receptor beta; assay: Inhibition of PDGFRbeta in human MDA-MB-231 cells assessed as Akt Thr305 phosphorylation level at 10 uM incubated for 24 hrs by Western blot relative to untreated control; assay type: cell-based; outline: as §2
[7] = target: T1, Platelet-derived growth factor receptor beta; assay: Inhibition of PDGFRbeta in human MDA-MB-231 cells assessed as mTOR Ser2448 phosphorylation level at 2.5 uM incubated for 24 hrs by Western blot relative to untreated control; assay type: cell-based; outline: as §2
[8] = target: T1, Platelet-derived growth factor receptor beta; assay: Inhibition of PDGFRbeta in human MDA-MB-231 cells assessed as ULK Ser317 phosphorylation level at 5 uM incubated for 24 hrs by Western blot relative to untreated control; assay type: cell-based; outline: as §2
MDA-MB-231 [9] = assay: Effect on total Akt protein level in human MDA-MB-231 cells at 2.5 uM incubated for 24 hrs in presence of PDGFRbeta siRNA by Western blot relative to untreated control; assay type: ADME, cell-based; conditions: mda-mb-231, 24 h; outline: as §1
MDA-MB-231 [10] = assay: Induction of autophagy in human MDA-MB-231 cells assessed as change in LC3-2 protein level at 2.5 uM incubated for 24 hrs in presence of control siRNA by Western blot method relative to untreated control; assay type: functional
Outline: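 Before treatment, MDA-MB-231 cells were transfected with control or PDGFR-β siRNA, then exposed to 2.5 μM compound for 24 h. Lysates of pooled adherent and floating cells were immunoblotted (10-15% SDS-PAGE, PVDF, ECL) for PDGFR-β-AKT-ULK1 autophagy signalling markers, with β-actin as loading control.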

[11] = target: T1, Platelet-derived growth factor receptor beta; assay: Inhibition of PDGFRbeta in human MDA-MB-231 cells assessed as Akt Thr305 phosphorylation level at 2.5 uM incubated for 24 hrs in presence of control siRNA by Western blot relative to untreated control; assay type: cell-based
Outline: (§3)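 Cells were transfected with control or PDGFR-β siRNA, then treated with 2.5 μM compound for 24 h. PDGFR-β-AKT-ULK1 pathway phospho-proteins were assessed by western blot: lysis in Hepes pH 7.4 / Triton buffer, 10-15% SDS-PAGE, PVDF, ECL detection, β-actin as loading control.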

[12] = target: T1, Platelet-derived growth factor receptor beta; assay: Inhibition of PDGFRbeta in human MDA-MB-231 cells assessed as ULK Ser317 phosphorylation level at 2.5 uM incubated for 24 hrs in presence of control siRNA by Western blot relative to untreated control; assay type: cell-based; outline: as §3
[13] = target: T1, Platelet-derived growth factor receptor beta; assay: Inhibition of PDGFRbeta in human MDA-MB-231 cells assessed as ULK Ser317 phosphorylation level at 2.5 uM incubated for 24 hrs in absence of PDGFRbeta siRNA by Western blot relative to untreated control; assay type: cell-based; outline: as §3
MDA-MB-231 [14] = assay: Activation of ERK in human MDA-MB-231 cells assessed as ERK phosphorylation level at 2.5 to 10 uM incubated for 24 hrs by immunofluorescence assay; assay type: cell-based
Outline: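 MDA-MB-231 cells (ATCC; DMEM, 10% FBS, 5% CO2) were treated, blocked in PBS with 1.5% goat serum, then given p-ERK antibody (1:200 in PBS with 1% BSA) overnight at 4 °C. TRITC-labelled secondary antibody followed for 1 h at room temperature. Nuclear fluorescence was read by microscopy.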

MDA-MB-231 [15] = assay: Effect on total c-Raf protein level in human MDA-MB-231 cells at 5 uM incubated for 24 hrs in presence of PDGFRbeta siRNA by Western blot relative to untreated control; assay type: cell-based; conditions: mda-mb-231, 24 h
MDA-MB-231 [16] = assay: Effect on total c-Raf protein level in human MDA-MB-231 cells at 10 uM incubated for 24 hrs in presence of PDGFRbeta siRNA by Western blot relative to untreated control; assay type: cell-based; conditions: mda-mb-231, 24 h
MDA-MB-231 [17] = assay: Effect on total ERK1/2 protein level in human MDA-MB-231 cells at 2.5 uM incubated for 24 hrs in presence of PDGFRbeta siRNA by Western blot relative to untreated control; assay type: cell-based; conditions: mda-mb-231, 24 h
MDA-MB-231 [18] = assay: Effect on total ERK1/2 protein level in human MDA-MB-231 cells at 5 uM incubated for 24 hrs in presence of PDGFRbeta siRNA by Western blot relative to untreated control; assay type: cell-based; conditions: mda-mb-231, 24 h
MDA-MB-231 [19] = assay: Effect on total ERK1/2 protein level in human MDA-MB-231 cells at 10 uM incubated for 24 hrs in presence of PDGFRbeta siRNA by Western blot relative to untreated control; assay type: cell-based; conditions: mda-mb-231, 24 h
[20] = target: T1, Platelet-derived growth factor receptor beta; assay: Inhibition of PDGFRbeta in human MDA-MB-231 cells assessed as C-Raf Ser259 phosphorylation level at 2.5 uM incubated for 24 hrs in presence of PDGFRbeta siRNA by Western blot relative to untreated control; assay type: cell-based
[21] = target: T1, Platelet-derived growth factor receptor beta; assay: Inhibition of PDGFRbeta in human MDA-MB-231 cells assessed as C-Raf Ser259 phosphorylation level at 5 uM incubated for 24 hrs in presence of PDGFRbeta siRNA by Western blot relative to untreated control; assay type: cell-based
[22] = target: T1, Platelet-derived growth factor receptor beta; assay: Inhibition of PDGFRbeta in human MDA-MB-231 cells assessed as C-Raf Ser338 phosphorylation level at 5 uM incubated for 24 hrs in presence of PDGFRbeta siRNA by Western blot relative to untreated control; assay type: cell-based

`COc1cccc(Nc2cc(N3CCN(C(=O)Nc4ccc(C(F)(F)F)cc4)CC3)ncn2)c1` was tested, and the IC50 (MCF7) was 2160 nM, the “fold change (FC)” value (MDA-MB-231 [1]) was 0.87 and the “fold change (FC)” value (MDA-MB-231 [2]) was 0.32. The fold change (FC) [3] was 0.78, the fold change (FC) [4] was 0.95 and the fold change (FC) [5] was 0.75. For the same molecule, the fold change (FC) [6] was 0.12, the fold change (FC) [7] was 0.74 and the fold change (FC) [8] was 2.1. The “fold change (FC)” value (MDA-MB-231 [9]) was 0.63, the “fold change (FC)” value (MDA-MB-231 [10]) was 2.34 and the fold change (FC) [11] was 0.1. The fold change (FC) [12] was 3.21, the fold change (FC) [13] was 3.67 and the Activity (MDA-MB-231 [14]) was “Active”. The “fold change (FC)” value (MDA-MB-231 [15]) was 0.82, the “fold change (FC)” value (MDA-MB-231 [16]) was 1.23 and the “fold change (FC)” value (MDA-MB-231 [17]) was 1.08. The “fold change (FC)” value (MDA-MB-231 [18]) was 2, the “fold change (FC)” value (MDA-MB-231 [19]) was 1.53 and the fold change (FC) [20] was 0.95. It also gave a fold change (FC) [21] of 1.06 and a fold change (FC) [22] of 0.78.
